Most compounds without a hit are left out; they make up all but 2.4% or so of the library.
Apaf1 inhib – human Apaf-1 inhibition; O14727; reconstituted apoptosome caspase-3 activity, DEVD-Rh110 fluorescence; inhibition, % at 20 µM; 0.71% of 330,000 active; AID 489030; active means inhibition of at least 40% at 20 µM
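Assay system: Apoptosome proteins | Medium: pH 7.5 Hepes buffer with CHAPS, BSA, DTT | Also added: Cytochrome c and DEVD-Rh110 substrate | Times: 30 min plus 50 min, RT | Detection: Rhodamine 110 fluorescence at Ex 480/Em 540 nm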
TDP2 absorb – blocks human TDP2 phosphodiesterase activity; recombinant TDP2, T5PNP hydrolysis, p-nitrophenol absorbance 415 nm; AID 720702; 0.34% of 370,000 active; inhibition, % at 12.8 µM; O95551;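 active means inhibition above the mean of all tested compounds plus 3 SD, set per campaign, cut at about 25% in these data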
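System – recombinant human TDP2 · Amount – 120 nM TDP2 per well · Buffer or medium – Mg2+-containing Tris-HCl buffer, pH 7.5 · Reagent – T5PNP substrate, 5 mM · Dosing – 12.8 µM single point, 1% DMSO · Incubation – 2 h at 37 °C · Measured by – epi absorbance · Read-out basis – percent inhibition · Benchmarks – high control without enzyme, low control DMSO plus TDP2 · Repeats – singlicate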
TCR-CD3 inh – blocks the human TCR-CD3 interaction | TAMRA-labeled TCR probe fluorescence, biochemical | inhibition, % at 9.4 µM | 0.37% of 360,000 active | AID 651800; in the data active means inhibition above about 19%;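 further: recombinant mutant TCR 2C K166C tagged with TAMRA read by polarization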
PAD4 inh – blocks human protein arginine deiminase 4; Q9UM07; recombinant PAD4, RCA probe fluorescence polarization; inhibition, % at 6.36 µM; 0.41% of 330,000 active; AID 485272;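 active means percent inhibition above a cutoff equal to the mean of all tested compounds plus 3 SD, cut at about 15% in these data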
SIAE primary – inhibitors of human sialic acid acetylesterase SIAE; SIAE FP-Rh probe binding, fluorescence polarization; 0.69% of 370,000 active; Q9HAT2; AID 1053197; inhibition, % at 9.66 µM;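 active means inhibition above a cutoff: mean of compounds within the control limits plus 3 SD of those, cut at about 17% in these data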
GSTO1 inh – blocks human GSTO1 in RBBP9 counter-screen; recombinant GSTO1, activity-based probe fluorescence polarization; inhibition, % at 5.96 µM; 1.1% of 300,000 active; AID 1974;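 active means inhibition above the campaign mean inhibition plus 3 SD, cut at about 35% in these data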
SIAE inh conf – human SIAE inhibition, confirmation; inhibition, % at 9.66 µM; shares compounds with SIAE primary; SIAE FP-Rh activity-based probe, fluorescence polarization; 13% of 2,300 active;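 active means mean inhibition of the replicates above the hit cutoff set in the primary screen, cut at about 17% in these data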;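 further: inhibitors lower polarization as more probe stays unbound to SIAE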
Large screens that a line does not name were inactive (follow-up assays come after a bar, where shown).

COc1ccc2c(CC(=O)OCC(=O)Nc3cc(C)c(C)cc3[N+](=O)[O-])coc2c1	none
COC(=O)C1CN(Cc2cn(CCC3OCCO3)nn2)CCS(=O)(=O)N1Cc1ccc(C)cc1 (stereo not given)	none (no result: Apaf1 inhib, TCR-CD3 inh, PAD4 inh, GSTO1 inh)
COc1cccc(/C=c2\s/c(=C/C(=O)c3ccc(C)cc3)[nH]c2=O)c1OC	none
CNC(=S)N/N=C/c1cn(Cc2ccc(F)cc2)c2ccccc12	SIAE primary 19 | SIAE inh conf inactive
O=C(O)Cn1c2c(c3ccccc31)CCCC2	none
CCC1CCCCN1C(=S)NC(=O)c1ccc([N+](=O)[O-])cc1 (stereo not given)	none
CCOC(=O)c1c(C)[nH]c(O)c1C=Nc1ccccc1	SIAE primary 22 | SIAE inh conf inactive
O=[N+]([O-])c1cc(S(=O)(=O)Nc2ccccc2)ccc1N1CCN(c2ccc(O)cc2)CC1	none
COc1cccc(C=NN2CCCCCC2)c1OC	SIAE primary 21 (no result: Apaf1 inhib, PAD4 inh, GSTO1 inh) | SIAE inh conf inactive
Cc1c(Cl)cccc1NC(=O)CNC(=O)C1CC(=O)N(C2CCCC2)C1 (stereo not given)	SIAE primary 21 (no result: GSTO1 inh) | SIAE inh conf inactive
CCOC(=O)CC1=C(C(=O)OCC)C(c2cccnc2)C(C#N)=C(N)O1 (stereo not given)	SIAE primary 17 | SIAE inh conf inactive
Cc1ccc2nc(SC(C)C(=O)N3CC(C)OC(C)C3)[nH]c2c1 (stereo not given)	none
O=C(CCc1ccccc1)NCCCNC(=O)CCc1ccccc1	none (no result: GSTO1 inh)
CC(=O)Nc1ccc(OCC(O)Cn2c(C)nc3ccccc32)cc1 (stereo not given)	SIAE primary 19 | SIAE inh conf inactive
CC(C)/C=N/Nc1nc(-c2ccc(Br)cc2)cs1	SIAE primary 18 | SIAE inh conf inactive
COCCN(C(=O)Cc1csc(-c2cccc(Cl)c2)n1)c1c(N)n(Cc2ccccc2)c(=O)[nH]c1=O	none (no result: Apaf1 inhib, PAD4 inh, GSTO1 inh)
C#CCOCCOCCOCCNc1nc(N2CCN(C(=O)[C@H]([C@@H](C)CC)n3cc(CCCN=C(N)N)nn3)CC2)nc(N2CCN(C(=O)[C@H](CCCCN)n3cc(CCCC)nn3)CC2)n1	none
CCn1ncc(/C=N\NC(=O)c2ccc3c(c2)c(C)c(C)n3Cc2ccccc2)c1C	SIAE primary 38 | SIAE inh conf inactive
CCOC(=O)C1CCN(Cc2cnc(NC(=O)OC)s2)CC1	none
CC(=O)NC(c1ccc(N(C)C)cc1)c1cc(Cl)c2cccnc2c1O (stereo not given)	SIAE primary 23 (no result: Apaf1 inhib, PAD4 inh, GSTO1 inh) | SIAE inh conf 24
CCc1nc(N2CCN(S(=O)(=O)c3ccc(Br)cc3)CC2)c2c(C)c(C)sc2n1	none
CCCCNC(=O)Nc1ccccc1C(=O)Nc1ccc(OC)cc1	SIAE primary 50 | SIAE inh conf inactive
Oc1ccc(-c2nnc(-c3ccc(O)cc3)nn2)cc1	none
Cc1ccc(-c2nn(CCC(=O)Nc3cccnc3)c(=O)c3ccccc23)cc1	none
COc1ccccc1-c1ccc2c(c1)O[C@@H](CN(C)C(=O)Nc1cccc(F)c1)[C@H](C)CN([C@H](C)CO)S2(=O)=O	none (no result: Apaf1 inhib, PAD4 inh, GSTO1 inh)
Cc1ccccc1NC(=S)N1CCN(c2ccccc2)CC1	SIAE primary 18 | SIAE inh conf inactive
CN(C)CCCn1c(NCc2ccc3c(c2)OCO3)nc2ccccc21	SIAE primary 18 | SIAE inh conf inactive
O=C(c1cc(Cl)ccc1F)N1CCCC(Nc2ccc3c(c2)OCCO3)C1 (stereo not given)	SIAE primary 17 | SIAE inh conf inactive
CN(CC(=O)Nc1ccc(F)c(F)c1F)C(=O)c1cc(-c2ccncc2)nc2ccccc12	none
CCOc1cc([C@@H]2C[C@H]3CN(c4ccccc4)C(=O)[C@]34CCCN24)ccc1OC	none
CCOc1cc(/C=N/NC(N)=O)ccc1OC(=O)c1ccc(C)cc1	none (no result: TDP2 absorb, TCR-CD3 inh, SIAE primary)
CCCCCCSc1cccc(-c2nc3cc(C)ccn3c2NC2CCCCC2)c1	none
CCN(CC)CCNc1nc(-c2ccc(OC)cc2)c(-c2ccc(OC)cc2)s1	none
CC(C)Cc1nnc(NC(=O)CCNC(=O)c2ccco2)s1	SIAE primary 29 | SIAE inh conf inactive
CC1CCCC(N2CCN(C(=O)c3ccccc3F)CC2)C1 (stereo not given)	none
S=C1NCCN1CC1CCN(CCC23CC4CC(CC(C4)C2)C3)CC1	none (no result: Apaf1 inhib, PAD4 inh, GSTO1 inh)
COc1ccc(OC)c(S(=O)(=O)N2CCC3(CC2)OCCN3S(=O)(=O)c2cccs2)c1	none
CCC(C)N1C(=O)CN(C2CCCCCC2)C(=O)C1c1ccccc1F (stereo not given)	SIAE primary 19 | SIAE inh conf inactive
CCC/C(=N\NC(=O)CNC(=O)c1ccc(Cl)cc1)c1ccccc1	none
Nc1nc(NCc2ccco2)nc(N2CCCCC2)c1[N+](=O)[O-]	SIAE primary 19 | SIAE inh conf inactive
Cc1cc2ccccc2n1CCNC(=O)Cc1cccc2ccccc12	TCR-CD3 inh 68, SIAE primary 22 | SIAE inh conf inactive
CC(=O)NC(c1ccccc1)c1cc(Cl)c2cccnc2c1O (stereo not given)	SIAE primary 20 | SIAE inh conf 17
COc1cccc(-c2cc(CNC(=O)[C@H]3O[C@@H](n4cnc(C(N)=O)n4)[C@H](O)[C@@H]3O)no2)c1	SIAE primary 77 (no result: Apaf1 inhib, PAD4 inh, GSTO1 inh) | SIAE inh conf 80
COCCN1C(=O)c2ccccc2C(C(=O)N2CCN(c3ccccc3)CC2)C1c1ccc(F)cc1 (stereo not given)	none
COCCN(C)Cc1nc(C(c2ccccc2)c2ccccc2)no1	none
CC(C)CN1C(=O)[C@]2(CC(=O)N(C)C2c2ccccc2)c2cc(-n3cc(CN(C)C)nn3)ccc21 (stereo not given in full)	SIAE primary 18 (no result: Apaf1 inhib, TCR-CD3 inh, PAD4 inh, GSTO1 inh) | SIAE inh conf inactive
CC(=O)c1c(C)[nH]c(C(=O)NCc2ccccc2)c1C	SIAE primary 26 | SIAE inh conf inactive
N=c1n(CCN2CCCCC2)c2ccccc2n1CC(O)c1cccc(Br)c1 (stereo not given)	SIAE primary 33 | SIAE inh conf inactive
O=C(CN(C(=O)CNS(=O)(=O)c1ccccc1)c1ccc(Cl)cc1)NCC1CCCO1 (stereo not given)	none
Cc1ccc(NC(=O)CNC(=O)c2ccco2)cc1Cl	none
COc1cccc(-c2cc(CNC(=O)[C@H]3O[C@@H](n4cnc5c(N)ncnc54)[C@H](O)[C@@H]3O)no2)c1	SIAE primary 20 (no result: Apaf1 inhib, PAD4 inh, GSTO1 inh) | SIAE inh conf 25
CCOc1ccccc1C=NNC(=O)C(=O)NN=Cc1ccccc1OCC	none (no result: Apaf1 inhib, PAD4 inh, GSTO1 inh)
Cn1c(=O)oc2cc(S(=O)(=O)N3CCC(C(=O)N4CCN(c5ccc(F)cc5)CC4)CC3)ccc21	SIAE primary 20 | SIAE inh conf inactive
Cc1cccc(C)c1C(O)c1ncc(-c2ccccc2C(F)(F)F)[nH]1 (stereo not given)	none (no result: Apaf1 inhib, PAD4 inh, GSTO1 inh)
NC(=O)c1cc(S(=O)(=O)N2CCCC2)ccc1OCCOc1ccccc1F	SIAE primary 21 (no result: PAD4 inh, GSTO1 inh) | SIAE inh conf inactive
CCNC(=S)N(Cc1cc2cc(C)cc(C)c2[nH]c1=O)C1CCCC1	none
COC(=O)C1=CN(Cc2ccccc2)C=C(C(=O)OC)C1c1ccc(O)c(OC)c1	none
Cc1nc2ccc(NC(=O)c3ccc(=O)[nH]c3)cc2s1	none
CC(C)N(Cc1nc2ccccc2c(=O)[nH]1)C(=O)c1ccc(NC(=O)CSc2nnnn2C)cc1	SIAE primary 18 (no result: GSTO1 inh) | SIAE inh conf inactive
C/C(=N\NC(=O)c1cc2ccccc2cc1O)c1ccc(C)o1	SIAE primary 24 | SIAE inh conf inactive
